# The list is not random: actives were taken first. Their share in the collection is about 1.6%.
# TAG inh: inhibitors of triacylglycerol accumulation; H9c2 cells, Nile Red lipid (TAG) fluorescence; cells loaded with 200 µM oleic acid; inhibition, % at 12.5 µM; hit rate 0.66% among 230,000; AID 651582;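 active means pattern-corrected inhibition of lipid staining of at least 50% with the nuclear-stain viability signal not falling by more than 50%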;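 further: 0% = DMSO wells and 100% = triacsin C control wells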
# SR-BI uptake up: enhances SR-BI lipid uptake from DiI-HDL. CHO ldlA[mSR-BI] cells, DiI-HDL uptake fluorescence, 3 h; 100 = double the neutral-control signal. activation, % at 12.5 µM. hit rate 0.096% among 320,000;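 active means mean replicate activation of at least 60% and every replicate at or above 60%; inconclusive means mean or all-replicate condition met, but not both; inactive means mean below 60% and not all replicates reaching 60%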;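 further: 0% = median plate neutral-control signal and 100% = twice that signal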
#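 Material – SR-BI-overexpressing, LDLR-lacking CHO cells · Medium – BSA-supplemented, HEPES-buffered Ham's F12, pH 7.4 · Doses – single concentration · Times – compound with DiI-HDL co-incubation, 3 h at 37 °C · Measured by – bottom-read fluorescence, 550/595 nm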
# Bfl-1 A1 inh: inhibitors of the anti-apoptotic protein A1, read as caspase activation. MEF A1-2A-BIM cells, Caspase-Glo 3/7 luminescence, 3 h; percent of clofoctol response, vehicle zero. caspase activation, % (concentration not given with the values). hit rate 0.066% among 330,000;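 active means over half of replicate activation scores above 10%, or exactly half above 10 with the replicate mean above 10; inconclusive means replicate mean below 10 yet half the replicates above 10; inactive means over half of replicates below 10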
# SR-BI HDL uptake: inhibitors of mouse SR-BI mediated HDL lipid uptake; inhibition, % at 12.5 µM; Q61009; ldlA[mSR-BI] CHO cells, DiI-HDL uptake fluorescence, 3 h; hit rate 0.96% among 320,000;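 active means mean replicate inhibition of at least 70% and a set share of replicates each scoring 70 or more; inconclusive means meets just one of the two criteria; inactive means fails both criteria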;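 further: 0% = median of neutral control wells and 100% = median of positive control wells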
# Target sequence (Q61009 whole entry, looked up): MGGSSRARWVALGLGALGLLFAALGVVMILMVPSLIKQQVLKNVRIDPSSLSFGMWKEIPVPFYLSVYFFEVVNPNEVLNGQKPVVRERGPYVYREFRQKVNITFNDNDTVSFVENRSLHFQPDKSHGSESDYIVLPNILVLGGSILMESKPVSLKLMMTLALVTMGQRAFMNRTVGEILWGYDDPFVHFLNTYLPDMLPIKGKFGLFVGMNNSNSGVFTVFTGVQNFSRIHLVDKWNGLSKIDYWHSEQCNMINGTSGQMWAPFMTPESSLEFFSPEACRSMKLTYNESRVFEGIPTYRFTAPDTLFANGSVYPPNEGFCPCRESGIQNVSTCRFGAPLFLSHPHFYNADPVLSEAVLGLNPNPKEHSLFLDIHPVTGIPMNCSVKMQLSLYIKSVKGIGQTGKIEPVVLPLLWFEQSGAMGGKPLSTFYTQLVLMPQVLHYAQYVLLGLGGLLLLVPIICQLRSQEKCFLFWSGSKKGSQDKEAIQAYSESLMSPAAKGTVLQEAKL
# Vif inh: blocks HIV Vif function; HEK293T cells, Vif self-association by quenched fluorescence, imaging, 24 h; inhibition, % at 7.49 µM; hit rate 0.35% among 340,000; AID 602346; in the data active means inhibition above about 50%, passing the limit was not always enough; inconclusive means no clear call, values can overlap the other calls; inactive means below about 31%
# H9c2 TAG conf: confirmation of triacylglycerol accumulation inhibitors; shares compounds with TAG inh; H9c2 lipid accumulation, Nile Red fluorescence; cells loaded with 200 µM oleic acid; inhibition, % at 12.5 µM; hit rate 71% among 990;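 active means mean inhibition across replicates of 40% or more; inactive means mean inhibition below 40%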;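 further: plate controls were DMSO only wells for no effect and Triacsin C treated wells for full effect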
# * hit, by the source's call; ? = inconclusive; nt = no result given; ! = a repeat was not active.
SMILES,TAG inh,SR-BI uptake up,Bfl-1 A1 inh,SR-BI HDL uptake,Vif inh,H9c2 TAG conf
CC(=O)Nc1cccc(CCc2nc3ccccc3[nH]2)c1,-5,?,-5,-135,-1,nt
O=C(Nc1ccccc1N1CCOCC1)c1ccc(N2CCCC2=O)cc1,12,-11,0,11,20,nt
COc1cc(NC(=O)Nc2nc(C(N)CCc3ccccc3)cs2)cc(OC)c1OC (configuration not stated),83*,nt,nt,nt,-5,89*
CCN(CC)CCNc1nc2cc(OC)c(OC)cc2c2nc(-c3ccccc3)nn12,64*,6,0,-6,-34,46*
Cc1cc(NC(=O)CSCC(=O)OCC(=O)c2cccc(Br)c2)no1,4,5,-1,-5,2,nt
COc1ccc(C#Cc2ccc3c(c2)O[C@@H](CN(C)C(=O)Nc2cccc(OC)c2)[C@H](C)CN([C@@H](C)CO)S3(=O)=O)cc1,77*,nt,nt,nt,-18,82*
CC(C)Cc1nnc(NC(=O)CCC(=O)NC2CC2)s1,nt,nt,1,-32,10,nt
CC(=O)O[C@H]1C[C@@]2(C)[C@@H](C[C@@H](O)[C@H]3[C@@]4(C)CC[C@@H](O)[C@@H](C)[C@@H]4CC[C@@]32C)/C1=C(\CCC=C(C)C)C(=O)O,61*!,14,0,-14,8,56*
CC(C)C[C@H]1CNC(=S)N1C[C@H]1CCCN1C[C@H](CC(C)C)N1C[C@H](Cc2ccccc2)N(CCc2ccccc2)C1=S,nt,nt,nt,nt,10,nt
COc1ccc(O)c(CN2CC3CCC(CC3)C2)c1,9,22,nt,-22,-4,nt
COc1ccccc1-c1cc(C(F)(F)F)nc(S(=O)(=O)CCCC(=O)NC(C)C)n1,66*,29,8.5*,-29,?,90*
C=CC[C@H](CC(=O)NCCO)C(=O)N[C@H](COC(=O)[C@@H](CC=C)Cc1ccc(F)cc1)C(C)(C)C,-4,5,nt,-5,-1,nt
Cc1cc(-c2onc3ccc(Cl)cc23)ccc1O,nt,nt,0,nt,7,nt
O=C(CSc1ccc(-c2cccc([N+](=O)[O-])c2)nn1)N1CCCC1,60*,2,-2,-2,-5,3
Brc1ccc(-c2csc(NNC3=NCCCCC3)n2)cc1,130*,-41,0,41,-2,129*
c1ccc(Oc2nc(-c3ccccn3)nc3ccccc23)cc1,72*,nt,-5,nt,-7,51*
COc1cc(NC(C)=O)ccc1-c1cc2ccccc2oc1=O,5,-24,0,24,-3,nt
CCCN1CCN(C(=O)c2oc3ccccc3c2NC(=O)C2CC2)CC1,nt,22,1,-22,-6,nt
O=C(N/N=C/c1ccc(Cl)cc1)c1sccc1OCc1ccc(F)cc1,50*,-27,0,27,16,54*
CSc1ccc(C(=O)C2CCCN(C(=O)Cc3nonc3C)C2)cc1 (configuration not stated),nt,14,1,-14,-7,nt
Cc1[nH]n(-c2ccccc2)c(=O)c1/C=N/NC(=O)c1ccc(O)cc1O,nt,-44,-6,44,0,nt
Cc1ccc(C2C(C=Nc3c(C)n(C)n(-c4ccccc4)c3=O)=C(c3ccccc3)Oc3ccccc32)cc1 (configuration not stated),69*,-24,1,24,17,57*
C#CCN(C[C@H]1[C@H](OC(=O)NCCCCCC)[C@H](OC(=O)NCCCCCC)C[C@@H](C(=O)OC)[C@H]1C(=O)OC)S(=O)(=O)c1ccc(C)cc1,80*,nt,nt,nt,0,88*
CC(C)C[C@H]1CNC(=S)N1CC1CCCN1C[C@H](CC(C)C)N1C[C@H](CC(C)C)N(CCc2ccccc2)C1=S (some centres not stated),74*,4,nt,-4,nt,82*
CCOC(=O)C1=CC[C@@H](c2cc(OC)c(OC)c(OC)c2)N(S(=O)(=O)c2ccc(C)cc2)[C@H]1C(=O)OCC,-42,25,0,-25,-4,nt
SMILES,TAG inh,SR-BI uptake up,Bfl-1 A1 inh,SR-BI HDL uptake,Vif inh,H9c2 TAG conf
COc1ccc(C(=O)Nc2ccc(C(=O)Nc3cccc(C)c3)cc2)cc1,56*,-40,1,40,nt,38
NC(=O)c1ccc(N=Nc2c(-c3ccccc3)[nH]n(-c3ccccc3)c2=O)cc1,nt,nt,0,nt,nt,nt
COc1ccc(N2CCOCC2)c(NC(=O)c2cc3ccccc3o2)c1,nt,nt,-1,nt,5,nt
Cc1ccc(OC(=O)CCC(=O)Nc2ccc(C(N)=O)cc2)cc1,2,26,1,-26,-1,nt
c1ccc(Nc2nc(N3CCNCC3)nc(N3CCOCC3)n2)cc1,88*,-26,0,26,8,35
c1ccc(Nc2nc(N3CCOCC3)nc(N3CCOCC3)n2)cc1,46,-35,1,35,4,nt
Cc1ccccc1NC(=O)Cn1nnc(C(=O)NCc2ccco2)c1N,nt,13,2,-13,5,nt
CCC1(O)CC2CN(CCc3c([nH]c4ccccc34)C(C(=O)OC)(c3cc4c(cc3OC)N(C=O)C3C(O)(C(=O)OC)C(OC(C)=O)C5(CC)C=CCN6CCC43C65)C2)C1 (configuration not stated),52*,7,nt,-7,7,57*
Cc1noc(C)c1CSc1nc2[nH]ncc2c(=O)n1-c1ccccc1,64*,-8,-1,8,nt,91*
CCOc1cc(N2CCOCC2)c(OCC)cc1NC(=O)c1ccccc1C,3,-44,-1,44,-8,nt
Cc1ccc(-c2cc(C(F)F)n3ncc(C(=O)N4CCCc5ccccc54)c3n2)cc1,60*,-15,0,15,2,30
C#CCOCCOCCOCCNc1nc(N2CCOCC2)nc(N2CCN(C(=O)Cn3cc(CCCCN)nn3)CC2)n1,1,29,nt,-29,4,nt
Cc1nn(-c2ccccc2)c(=O)c2ccccc12,7,-17,-1,17,-3,nt
C[C@H](CO)N1C[C@H](C)[C@H](CN(C)S(=O)(=O)c2ccc(Cl)cc2)OCc2ccccc2-c2c(n(C)c3ccccc23)C1=O,51*,nt,nt,nt,-4,80*
O[C@H]1CN(CC2CCCCC2)[C@@H](c2ccc(Cl)cc2)C[C@@H]1n1cc(-c2ccc(F)cc2)nn1,51*,nt,nt,nt,9,64*
COc1ccc(Cl)cc1-c1cc(C(=O)NCC2CCCCC2)[nH]n1,53*,nt,nt,nt,-3,-6
Oc1ccc(Nc2nc(NCC3CCCO3)c3ccccc3n2)cc1 (configuration not stated),50*,nt,nt,-31,5,25
C=CCOc1cccc(C(=O)N2CCCC(Nc3ccc4c(c3)OCCO4)C2)c1 (configuration not stated),5,3,-1,-3,-4,nt
C=CCN1C(=O)/C(=C2/Sc3ccccc3N2C)SC1=Nc1ccccc1C,61*,-73,0,?,-2,39
